{"source": "ChEMBL document CHEMBL1157616", "about": "“Identification of 2-anilino-9-methoxy-5,7-dihydro-6H-pyrimido[5,4-d][1]benzazepin-6-ones as dual PLK1/VEGF-R2 kinase inhibitor chemotypes by structure-based lead generation” (J Med Chem, 2010)", "key": {"[1]": {"target": "T1, Vascular endothelial growth factor receptor 2 (Homo sapiens, UniProt P35968)", "T1 sequence (P35968 whole entry)": "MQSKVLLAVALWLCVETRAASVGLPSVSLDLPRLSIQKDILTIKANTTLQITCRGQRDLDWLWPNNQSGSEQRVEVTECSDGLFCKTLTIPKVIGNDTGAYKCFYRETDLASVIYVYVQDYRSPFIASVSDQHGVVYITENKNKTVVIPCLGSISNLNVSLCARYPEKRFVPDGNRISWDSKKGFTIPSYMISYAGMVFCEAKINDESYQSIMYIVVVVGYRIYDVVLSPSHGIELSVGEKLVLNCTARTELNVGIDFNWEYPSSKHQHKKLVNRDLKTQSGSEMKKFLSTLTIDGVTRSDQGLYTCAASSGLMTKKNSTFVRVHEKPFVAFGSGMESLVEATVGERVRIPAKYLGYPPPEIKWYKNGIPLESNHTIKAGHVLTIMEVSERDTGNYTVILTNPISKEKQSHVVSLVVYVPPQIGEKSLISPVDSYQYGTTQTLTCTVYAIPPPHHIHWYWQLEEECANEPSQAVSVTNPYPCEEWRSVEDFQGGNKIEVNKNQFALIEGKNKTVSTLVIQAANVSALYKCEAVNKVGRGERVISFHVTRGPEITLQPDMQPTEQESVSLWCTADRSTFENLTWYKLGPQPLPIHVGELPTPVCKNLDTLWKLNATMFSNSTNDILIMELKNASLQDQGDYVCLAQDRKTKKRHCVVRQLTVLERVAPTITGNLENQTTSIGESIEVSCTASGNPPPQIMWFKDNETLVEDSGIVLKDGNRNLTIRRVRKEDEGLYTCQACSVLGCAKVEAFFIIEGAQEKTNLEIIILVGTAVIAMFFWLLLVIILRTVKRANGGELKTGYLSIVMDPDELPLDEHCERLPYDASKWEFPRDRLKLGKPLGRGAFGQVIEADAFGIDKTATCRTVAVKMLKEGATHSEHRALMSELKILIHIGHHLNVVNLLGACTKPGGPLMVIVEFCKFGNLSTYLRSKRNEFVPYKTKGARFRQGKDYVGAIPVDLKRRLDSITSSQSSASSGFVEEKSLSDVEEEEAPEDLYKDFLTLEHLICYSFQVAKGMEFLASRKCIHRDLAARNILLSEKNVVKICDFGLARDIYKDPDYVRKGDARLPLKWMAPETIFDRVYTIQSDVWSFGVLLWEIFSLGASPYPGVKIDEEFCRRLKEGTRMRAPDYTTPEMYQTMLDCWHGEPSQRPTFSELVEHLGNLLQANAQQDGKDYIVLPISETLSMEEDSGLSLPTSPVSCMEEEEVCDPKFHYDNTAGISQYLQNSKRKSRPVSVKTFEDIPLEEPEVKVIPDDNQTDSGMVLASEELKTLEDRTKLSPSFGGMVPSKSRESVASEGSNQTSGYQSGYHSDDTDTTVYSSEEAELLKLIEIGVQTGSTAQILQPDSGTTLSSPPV", "details": "HUE, 10 uM"}, "NCI60": {"test_system": "NCI60", "assay": "Antiproliferative activity against human NCI60 cells at 10 uM after 48 hrs by sulforhodamine B assay", "type": "functional, cell-based", "in_short": "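NCI 60-cell-line prescreen with compound given once at 10 μM. Cells grown in RPMI 1640 with 5% FBS and 2 mM L-glutamine, plated 24 h before dosing, then exposed 48 h at 37 °C. Fixed with cold TCA, stained with SRB, absorbance read at 515 nm, and percent growth taken relative to time-zero and control wells.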"}, "[2]": {"target": "T1, Vascular endothelial growth factor receptor 2", "assay": "Inhibition of VEGFR2 assessed as [33Pi] incorporation by microplate scintillation counting in presence of 1 uM ATP", "in_short": "(§1)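 Substrates: Poly(Glu,Tyr)4:1 for VEGFR2; Poly(Glu,Tyr) or Poly(Ala,Glu,Lys,Tyr) for INS-R; RBER-CHKtide or casein for PLK1. Incubated 30 °C, 80 min, stopped with 2% H3PO4. Singlicate; activity referenced to no-enzyme and no-inhibitor controls.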"}, "[3]": {"target": "T2, Serine/threonine-protein kinase PLK1 (Homo sapiens, UniProt P53350)", "T2 sequence (P53350 whole entry)": "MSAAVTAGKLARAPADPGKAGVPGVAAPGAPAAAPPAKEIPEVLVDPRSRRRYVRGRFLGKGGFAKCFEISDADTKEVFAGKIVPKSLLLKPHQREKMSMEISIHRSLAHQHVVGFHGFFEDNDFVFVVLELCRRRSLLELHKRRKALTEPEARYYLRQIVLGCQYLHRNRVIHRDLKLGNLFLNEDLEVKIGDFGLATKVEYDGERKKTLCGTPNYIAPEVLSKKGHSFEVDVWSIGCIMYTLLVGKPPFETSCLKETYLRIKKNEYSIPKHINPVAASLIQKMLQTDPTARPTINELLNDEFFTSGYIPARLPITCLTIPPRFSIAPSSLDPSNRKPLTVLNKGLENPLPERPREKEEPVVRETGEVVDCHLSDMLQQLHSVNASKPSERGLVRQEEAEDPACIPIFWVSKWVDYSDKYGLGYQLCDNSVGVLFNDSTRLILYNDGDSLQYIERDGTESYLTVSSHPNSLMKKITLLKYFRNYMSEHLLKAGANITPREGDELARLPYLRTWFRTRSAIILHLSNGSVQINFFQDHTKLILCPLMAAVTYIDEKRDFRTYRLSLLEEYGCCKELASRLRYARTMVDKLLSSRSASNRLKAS", "assay": "Inhibition of PLK1 assessed as [33Pi] incorporation by microplate scintillation counting in presence of 1 uM ATP"}, "Insulin receptor [4]": {"target": "T3, Insulin receptor (Homo sapiens, UniProt P06213)", "T3 sequence (P06213 28-758 limits assumed)": "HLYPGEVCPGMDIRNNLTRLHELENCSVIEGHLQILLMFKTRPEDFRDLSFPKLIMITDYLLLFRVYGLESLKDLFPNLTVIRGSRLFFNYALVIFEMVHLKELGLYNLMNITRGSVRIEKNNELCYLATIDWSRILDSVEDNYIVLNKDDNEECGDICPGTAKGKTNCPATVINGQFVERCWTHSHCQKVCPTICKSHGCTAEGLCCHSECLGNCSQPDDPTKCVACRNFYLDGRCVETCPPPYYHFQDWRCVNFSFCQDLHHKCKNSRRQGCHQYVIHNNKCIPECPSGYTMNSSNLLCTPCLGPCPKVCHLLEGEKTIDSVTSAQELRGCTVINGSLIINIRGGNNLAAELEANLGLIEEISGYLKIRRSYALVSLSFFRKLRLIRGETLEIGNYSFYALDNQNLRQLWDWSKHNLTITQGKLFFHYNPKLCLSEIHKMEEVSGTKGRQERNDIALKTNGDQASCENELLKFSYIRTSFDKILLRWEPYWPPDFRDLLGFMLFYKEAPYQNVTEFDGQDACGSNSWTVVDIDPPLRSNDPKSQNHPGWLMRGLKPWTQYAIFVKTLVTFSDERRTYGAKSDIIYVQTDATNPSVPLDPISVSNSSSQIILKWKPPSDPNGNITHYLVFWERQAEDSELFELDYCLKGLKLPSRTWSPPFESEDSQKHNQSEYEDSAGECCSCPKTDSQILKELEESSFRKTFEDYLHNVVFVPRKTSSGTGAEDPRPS", "T3 sequence (P06213 763-1382 limits assumed)": "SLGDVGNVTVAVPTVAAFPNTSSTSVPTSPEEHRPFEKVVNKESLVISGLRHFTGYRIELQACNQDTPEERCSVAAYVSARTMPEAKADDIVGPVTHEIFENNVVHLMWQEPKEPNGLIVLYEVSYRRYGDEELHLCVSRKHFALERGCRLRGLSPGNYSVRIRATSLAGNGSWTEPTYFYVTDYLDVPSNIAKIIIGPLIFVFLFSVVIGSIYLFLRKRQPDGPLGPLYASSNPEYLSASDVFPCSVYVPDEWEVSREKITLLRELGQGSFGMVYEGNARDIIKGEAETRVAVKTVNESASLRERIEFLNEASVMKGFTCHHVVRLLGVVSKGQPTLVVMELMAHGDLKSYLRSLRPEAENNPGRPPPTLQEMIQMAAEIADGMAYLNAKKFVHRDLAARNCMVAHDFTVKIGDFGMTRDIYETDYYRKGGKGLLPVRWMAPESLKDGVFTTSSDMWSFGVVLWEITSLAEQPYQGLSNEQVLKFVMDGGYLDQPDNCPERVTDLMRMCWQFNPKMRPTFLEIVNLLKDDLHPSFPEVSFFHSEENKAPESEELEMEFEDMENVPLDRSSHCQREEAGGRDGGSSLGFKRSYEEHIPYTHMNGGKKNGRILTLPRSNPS", "assay": "Inhibition of INSR assessed as [33Pi] incorporation by microplate scintillation counting in presence of 1 uM ATP", "in_short": "as §1"}, "[5]": {"target": "T1, Vascular endothelial growth factor receptor 2", "assay": "Inhibition of VEGFR2 in HUE cells assessed as inhibition of VEGF-induced autophosphorylation treated for 90 mins before VEGF challenge by ELISA", "type": "cell-based"}, "UACC-257": {"test_system": "UACC-257", "assay": "Growth inhibition of human UACC257 cells after 48 hrs by sulforhodamine B assay", "type": "functional", "details": "UACC-257, 48 h", "in_short": "(§2)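 NCI SRB assay with five drug concentrations, top concentration 100 μM, 48 h exposure at 37 °C in RPMI 1640/5% FBS. GI50 is the concentration giving [(Ti−Tz)/(C−Tz)]×100 = 50. Values are means of two independent runs on different dates, each run in duplicate.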"}, "CAKI-1": {"test_system": "CAKI-1", "assay": "Growth inhibition of human Caki1 cells after 48 hrs by sulforhodamine B assay", "type": "functional", "details": "CAKI-1, 48 h", "in_short": "as §2"}, "IGROV-1": {"test_system": "IGROV-1", "assay": "Growth inhibition of human IGROV1 cells after 48 hrs by sulforhodamine B assay", "type": "functional", "details": "IGROV-1, 48 h", "in_short": "as §2"}, "HUVEC": {"test_system": "HUVEC", "assay": "Inhibition of angiogenesis in HUVEC assessed as inhibition of VEGF-induced sprout growth from cellular spheroids after 24 hrs", "type": "functional, cell-based", "details": "Homo sapiens", "in_short": "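Spheroids of 500 primary HUVEC formed overnight in hanging drops, then embedded in collagen gel. Compound added with VEGF-A at 25 ng/mL final, incubated 37 °C for 24 h, then fixed in 4% paraformaldehyde. Cumulative sprout length measured by image analysis; the mean of 10 random spheroids counts as one data point. IC50 from curve fitting.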"}, "[6]": {"target": "T2, Serine/threonine-protein kinase PLK1", "assay": "Inhibition of PLK1 assessed as [33Pi] incorporation at 10 uM by microplate scintillation counting in presence of 1 uM ATP", "in_short": "as §1"}, "[7]": {"target": "T1, Vascular endothelial growth factor receptor 2", "assay": "Inhibition of VEGFR2 assessed as [33Pi] incorporation at 10 uM by microplate scintillation counting in presence of 1 uM ATP", "in_short": "as §1"}, "Insulin receptor [8]": {"target": "T3, Insulin receptor", "assay": "Inhibition of INSR assessed as [33Pi] incorporation at 10 uM by microplate scintillation counting in presence of 1 uM ATP", "in_short": "as §1"}}, "note": "Active and inactive are the calls of the source.", "data": [{"compound": "O=C1Cc2cnc(Nc3ccc(O)c(Cl)c3)nc2-c2cnccc2N1", "values": [{"measurement": "inhibition", "setting": "[1]", "result": "inactive"}, {"measurement": "Activity", "setting": "NCI60", "result": "Active"}, {"measurement": "IC50", "setting": "[2]", "result": 87, "unit": "nM"}, {"measurement": "IC50", "setting": "[3]", "result": 1.4, "unit": "µM"}, {"measurement": "IC50", "setting": "Insulin receptor [4]", "result": "> 100", "unit": "µM"}]}, {"compound": "CCOc1ccc(Nc2ncc3c(n2)-c2ccc(OC)cc2NC(=O)C3)cc1", "values": [{"measurement": "IC50", "setting": "[5]", "result": 290, "unit": "nM"}, {"measurement": "Activity", "setting": "NCI60", "result": "Active"}, {"measurement": "GI50", "setting": "UACC-257", "result": 55, "unit": "µM"}, {"measurement": "GI50", "setting": "CAKI-1", "result": 390, "unit": "nM"}, {"measurement": "GI50", "setting": "IGROV-1", "result": 230, "unit": "nM"}, {"measurement": "IC50", "setting": "[2]", "result": 52, "unit": "nM"}, {"measurement": "IC50", "setting": "[3]", "result": 7.3, "unit": "µM"}, {"measurement": "IC50", "setting": "Insulin receptor [4]", "result": "> 100", "unit": "µM"}, {"measurement": "IC50", "setting": "HUVEC", "result": 1100, "unit": "nM"}]}, {"compound": "O=C1Cc2cnc3ncnn3c2-c2ccccc2N1", "values": [{"measurement": "Activity", "setting": "NCI60", "result": "Active"}, {"measurement": "inhibition", "setting": "[6]", "result": "< 30", "unit": "%"}, {"measurement": "inhibition", "setting": "[7]", "result": "< 30", "unit": "%"}, {"measurement": "inhibition", "setting": "Insulin receptor [8]", "result": "< 30", "unit": "%"}]}]}
